≈ marks a conversion by molar mass, not a printed value.
Columns and labels:
Klebsiella pneumoniae [1] = experiment: Antimicrobial activity against ciprofloxacin-susceptible Klebsiella pneumoniae isolate 737 harboring GyrA Ser83Leu and Val198Ile mutant gene by agar dilution method; format: functional
Klebsiella pneumoniae [2] = experiment: Antimicrobial activity against ciprofloxacin-resistant Klebsiella pneumoniae isolate 149 harboring GyrA Ser83Leu, Asp78Asn, Ala171Ser and Val198Ile mutant gene by agar dilution method; format: functional
Klebsiella pneumoniae [3] = experiment: microbe, parasite or virus in culture; settings: isolate 24
Klebsiella pneumoniae [4] = experiment: Antimicrobial activity against ciprofloxacin-resistant Klebsiella pneumoniae isolate 769 harboring GyrA Ser83Ile and Gly177Arg mutant gene by agar dilution method; format: functional
Klebsiella pneumoniae [5] = experiment: microbe, parasite or virus in culture; settings: isolate 3
Klebsiella pneumoniae [6] = experiment: Antimicrobial activity against ciprofloxacin-resistant Klebsiella pneumoniae isolate 234 harboring GyrA Ser83Leu, Asp78Asn, Ala171Ser and Val198Ile mutant gene by agar dilution method; format: functional
Klebsiella pneumoniae [7] = experiment: Antimicrobial activity against ciprofloxacin-resistant Klebsiella pneumoniae isolate 3 harboring GyrA Ser83Leu, Asp78Asn, Ala171Ser and Val198Ile mutant gene by agar dilution method; format: functional
Klebsiella pneumoniae [8] = experiment: Antimicrobial activity against ciprofloxacin-resistant Klebsiella pneumoniae isolate 721 harboring GyrA Ala171Ser, Leu187Ile and Val198Ile mutant gene by agar dilution method; format: functional
Klebsiella pneumoniae [9] = experiment: Antimicrobial activity against ciprofloxacin-susceptible Klebsiella pneumoniae isolate 212 harboring GyrA Ala171Ser, Leu187Ile and Val198Ile mutant gene by agar dilution method; format: functional
Klebsiella pneumoniae [10] = experiment: Antimicrobial activity against ciprofloxacin-intermediate resistant Klebsiella pneumoniae isolate 753 harboring GyrA Ser83Ile mutant gene by agar dilution method; format: functional
Klebsiella pneumoniae [11] = experiment: Antimicrobial activity against ciprofloxacin-susceptible Klebsiella pneumoniae isolate 738 by agar dilution method; format: functional
Summary of the method: (§1)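 MIC read by agar dilution on Mueller-Hinton agar following CLSI (formerly NCCLS) recommendations. K. pneumoniae isolates were identified with the API 20E system and confirmed as nonduplicated by randomly amplified polymorphic DNA analysis.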

Klebsiella pneumoniae [12] = experiment: Antimicrobial activity against ciprofloxacin-susceptible Klebsiella pneumoniae isolate 577 by agar dilution method; format: functional; summary of the method: as §1
Klebsiella pneumoniae [13] = experiment: Antimicrobial activity against ciprofloxacin-resistant Klebsiella pneumoniae isolate 772 harboring GyrA Ser83Ile mutant gene by agar dilution method; format: functional
Klebsiella pneumoniae [14] = experiment: Antimicrobial activity against ciprofloxacin-resistant Klebsiella pneumoniae isolate 863 harboring GyrA Ser83Leu, Asp78Asn, Ala171Ser and Val198Ile mutant gene by agar dilution method; format: functional
Klebsiella pneumoniae [15] = experiment: Antimicrobial activity against ciprofloxacin-resistant Klebsiella pneumoniae isolate 205 harboring GyrA Ser83Leu, Asp78Asn, Ala171Ser and Val198Ile mutant gene by agar dilution method; format: functional
Klebsiella pneumoniae [16] = experiment: Antimicrobial activity against ciprofloxacin-resistant Klebsiella pneumoniae isolate 95 harboring GyrA Ser83Leu, Asp78Asn, Ala171Ser and Val198Ile mutant gene by agar dilution method; format: functional
Klebsiella pneumoniae [17] = experiment: Antimicrobial activity against ciprofloxacin-susceptible Klebsiella pneumoniae isolate 840 harboring GyrA Ala171Ser, Leu187Ile and Val198Ile mutant gene by agar dilution method; format: functional
Klebsiella pneumoniae [18] = experiment: Antimicrobial activity against ciprofloxacin-susceptible Klebsiella pneumoniae isolate 182 harboring GyrA Ser83Thr and Ala171Ser mutant gene by agar dilution method; format: functional
Klebsiella pneumoniae [19] = experiment: Antimicrobial activity against ciprofloxacin-resistant Klebsiella pneumoniae isolate 836 by agar dilution method; format: functional
Klebsiella pneumoniae [20] = experiment: Antimicrobial activity against ciprofloxacin-resistant Klebsiella pneumoniae isolate 779 harboring GyrA Ser83Leu, Asp78Asn, Ala171Ser and Val198Ile mutant gene by agar dilution method; format: functional
Klebsiella pneumoniae [21] = experiment: Antimicrobial activity against ciprofloxacin-intermediate resistant Klebsiella pneumoniae isolate 715 by agar dilution method; format: functional
Klebsiella pneumoniae [22] = experiment: Antimicrobial activity against ciprofloxacin-resistant Klebsiella pneumoniae isolate 663 harboring GyrA Ser83Leu, Asp78Asn, Ala171Ser and Val198Ile mutant gene by agar dilution method; format: functional
Klebsiella pneumoniae [23] = experiment: Antimicrobial activity against ciprofloxacin-susceptible Klebsiella pneumoniae isolate 49 harboring GyrA Asp87Asn, Arg154Ser and Ala171Ser mutant gene by agar dilution method; format: functional
Klebsiella pneumoniae [24] = experiment: Antimicrobial activity against ciprofloxacin-susceptible Klebsiella pneumoniae isolate 838 harboring GyrA Ser83Tyr, Ala171Ser, Leu187Ile and Val198Ile mutant gene by agar dilution method; format: functional
Klebsiella pneumoniae [25] = experiment: microbe, parasite or virus in culture; settings: isolate 29
Klebsiella pneumoniae [26] = experiment: Antimicrobial activity against ciprofloxacin-resistant Klebsiella pneumoniae isolate 103 harboring GyrA Ser83Leu, Asp78Asn, Ala171Ser and Val198Ile mutant gene by agar dilution method; format: functional
Klebsiella pneumoniae [27] = experiment: Antimicrobial activity against ciprofloxacin-resistant Klebsiella pneumoniae isolate 719 harboring GyrA Ser83Leu, Asp78Asn, Ala171Ser and Val198Ile mutant gene by agar dilution method; format: functional
Klebsiella pneumoniae [28] = experiment: Antimicrobial activity against ciprofloxacin-susceptible Klebsiella pneumoniae isolate 685 harboring GyrA Ala171Ser, Leu187Ile and Val198Ile mutant gene by agar dilution method; format: functional
Klebsiella pneumoniae [29] = experiment: Antimicrobial activity against ciprofloxacin-resistant Klebsiella pneumoniae isolate 827 harboring GyrA Ser83Ile mutant gene by agar dilution method; format: functional
Klebsiella pneumoniae [30] = experiment: Antimicrobial activity against ciprofloxacin-susceptible Klebsiella pneumoniae isolate 724 harboring GyrA Ser83Ile mutant gene by agar dilution method; format: functional
Klebsiella pneumoniae [31] = experiment: microbe, parasite or virus in culture; settings: isolate 16
Klebsiella pneumoniae [32] = experiment: Antimicrobial activity against ciprofloxacin-resistant Klebsiella pneumoniae isolate 828 harboring GyrA Ser83Ile and Gly177Arg mutant gene by agar dilution method; format: functional
Klebsiella pneumoniae [33] = experiment: Antimicrobial activity against ciprofloxacin-resistant Klebsiella pneumoniae isolate 27 harboring GyrA Ser83Leu, Asp78Asn, Ala171Ser and Val198Ile mutant gene by agar dilution method; format: functional
Klebsiella pneumoniae [34] = experiment: Antimicrobial activity against ciprofloxacin-susceptible Klebsiella pneumoniae isolate 760 by agar dilution method; format: functional
Klebsiella pneumoniae [35] = experiment: Antimicrobial activity against ciprofloxacin-resistant Klebsiella pneumoniae isolate 94 harboring GyrA Ser83Leu, Asp78Asn, Ala171Ser and Val198Ile mutant gene by agar dilution method; format: functional
Klebsiella pneumoniae [36] = experiment: Antimicrobial activity against ciprofloxacin-susceptible Klebsiella pneumoniae isolate 517 harboring GyrA Ala171Ser, Leu187Ile and Val198Ile mutant gene by agar dilution method; format: functional
Klebsiella pneumoniae [37] = experiment: Antimicrobial activity against ciprofloxacin-intermediate resistant Klebsiella pneumoniae isolate 21 by agar dilution method; format: functional
Klebsiella pneumoniae [38] = experiment: microbe, parasite or virus in culture; settings: isolate 19

**Q.** With `O=C(O)c1cn(C2CC2)c2cc(N3CCNCC3)c(F)cc2c1=O` [CIPROFLOXACIN] as the compound, how does the MIC (Klebsiella pneumoniae [1]) read?
**A.** < 0.0312 µg/mL

**Q.** And the MIC (Klebsiella pneumoniae [2])?
**A.** 64 µg/mL (≈ 193 µM)

**Q.** And the MIC (Klebsiella pneumoniae [3])?
**A.** 32 µg/mL (≈ 96.6 µM)

**Q.** And the MIC (Klebsiella pneumoniae [4])?
**A.** 32 µg/mL (≈ 96.6 µM)

**Q.** What about the MIC (Klebsiella pneumoniae [5]) of the same compound?
**A.** 16 µg/mL (≈ 48.3 µM)

**Q.** And the MIC (Klebsiella pneumoniae [6])?
**A.** 16 µg/mL (≈ 48.3 µM)

**Q.** What about the MIC (Klebsiella pneumoniae [7]) of the same compound?
**A.** 16 µg/mL (≈ 48.3 µM)

**Q.** What about the MIC (Klebsiella pneumoniae [8]) of the same compound?
**A.** 8 µg/mL (≈ 24.1 µM)

**Q.** What about the MIC (Klebsiella pneumoniae [9]) of the same compound?
**A.** < 0.0312 µg/mL

**Q.** And the MIC (Klebsiella pneumoniae [10])?
**A.** 2 µg/mL (≈ 6.04 µM)

**Q.** And the MIC (Klebsiella pneumoniae [11])?
**A.** 1 µg/mL (≈ 3.02 µM)

**Q.** And the MIC (Klebsiella pneumoniae [12])?
**A.** 0.125 µg/mL (≈ 0.377 µM)

**Q.** What about the MIC (Klebsiella pneumoniae [13]) of the same compound?
**A.** 32 µg/mL (≈ 96.6 µM)

**Q.** What about the MIC (Klebsiella pneumoniae [14]) of the same compound?
**A.** 128 µg/mL (≈ 386 µM)

**Q.** What about the MIC (Klebsiella pneumoniae [15]) of the same compound?
**A.** 4 µg/mL (≈ 12.1 µM)

**Q.** And the MIC (Klebsiella pneumoniae [16])?
**A.** 128 µg/mL (≈ 386 µM)

**Q.** What about the MIC (Klebsiella pneumoniae [17]) of the same compound?
**A.** 1 µg/mL (≈ 3.02 µM)

**Q.** And the MIC (Klebsiella pneumoniae [18])?
**A.** < 0.0312 µg/mL

**Q.** And the MIC (Klebsiella pneumoniae [19])?
**A.** 4 µg/mL (≈ 12.1 µM)

**Q.** What about the MIC (Klebsiella pneumoniae [20]) of the same compound?
**A.** 32 µg/mL (≈ 96.6 µM)

**Q.** And the MIC (Klebsiella pneumoniae [21])?
**A.** 2 µg/mL (≈ 6.04 µM)

**Q.** And the MIC (Klebsiella pneumoniae [22])?
**A.** 64 µg/mL (≈ 193 µM)

**Q.** And the MIC (Klebsiella pneumoniae [23])?
**A.** 0.5 µg/mL (≈ 1.51 µM)

**Q.** And the MIC (Klebsiella pneumoniae [24])?
**A.** 1 µg/mL (≈ 3.02 µM)

**Q.** And the MIC (Klebsiella pneumoniae [25])?
**A.** 16 µg/mL (≈ 48.3 µM)

**Q.** And the MIC (Klebsiella pneumoniae [26])?
**A.** 64 µg/mL (≈ 193 µM)

**Q.** What about the MIC (Klebsiella pneumoniae [27]) of the same compound?
**A.** 8 µg/mL (≈ 24.1 µM)

**Q.** What about the MIC (Klebsiella pneumoniae [28]) of the same compound?
**A.** 0.125 µg/mL (≈ 0.377 µM)

**Q.** And the MIC (Klebsiella pneumoniae [29])?
**A.** 32 µg/mL (≈ 96.6 µM)

**Q.** What about the MIC (Klebsiella pneumoniae [30]) of the same compound?
**A.** < 0.0312 µg/mL

**Q.** And the MIC (Klebsiella pneumoniae [31])?
**A.** 4 µg/mL (≈ 12.1 µM)

**Q.** What about the MIC (Klebsiella pneumoniae [32]) of the same compound?
**A.** 32 µg/mL (≈ 96.6 µM)

**Q.** What about the MIC (Klebsiella pneumoniae [33]) of the same compound?
**A.** 8 µg/mL (≈ 24.1 µM)

**Q.** And the MIC (Klebsiella pneumoniae [34])?
**A.** < 0.0312 µg/mL

**Q.** And the MIC (Klebsiella pneumoniae [35])?
**A.** 32 µg/mL (≈ 96.6 µM)

**Q.** What about the MIC (Klebsiella pneumoniae [36]) of the same compound?
**A.** < 0.0312 µg/mL

**Q.** And the MIC (Klebsiella pneumoniae [37])?
**A.** 2 µg/mL (≈ 6.04 µM)

**Q.** And the MIC (Klebsiella pneumoniae [38])?
**A.** 8 µg/mL (≈ 24.1 µM)

**Q.** Which results are given for `CCn1cc(C(=O)O)c(=O)c2ccc(C)nc21` [NALIDIXIC ACID]?
**A.** MIC (Klebsiella pneumoniae [1]): 8 µg/mL (≈ 34.4 µM); MIC (Klebsiella pneumoniae [2]): > 512 µg/mL; MIC (Klebsiella pneumoniae [4]): > 512 µg/mL; MIC (Klebsiella pneumoniae [6]): > 512 µg/mL; MIC (Klebsiella pneumoniae [7]): > 512 µg/mL; MIC (Klebsiella pneumoniae [8]): > 512 µg/mL; MIC (Klebsiella pneumoniae [9]): 16 µg/mL (≈ 68.9 µM); MIC (Klebsiella pneumoniae [10]): > 512 µg/mL; MIC (Klebsiella pneumoniae [11]): 8 µg/mL (≈ 34.4 µM); MIC (Klebsiella pneumoniae [12]): 4 µg/mL (≈ 17.2 µM); MIC (Klebsiella pneumoniae [13]): > 512 µg/mL; MIC (Klebsiella pneumoniae [14]): > 512 µg/mL; MIC (Klebsiella pneumoniae [15]): > 512 µg/mL; MIC (Klebsiella pneumoniae [16]): > 512 µg/mL; MIC (Klebsiella pneumoniae [17]): 16 µg/mL (≈ 68.9 µM); MIC (Klebsiella pneumoniae [18]): 4 µg/mL (≈ 17.2 µM); MIC (Klebsiella pneumoniae [19]): > 512 µg/mL; MIC (Klebsiella pneumoniae [20]): > 512 µg/mL; MIC (Klebsiella pneumoniae [21]): 16 µg/mL (≈ 68.9 µM); MIC (Klebsiella pneumoniae [22]): > 512 µg/mL; MIC (Klebsiella pneumoniae [23]): > 512 µg/mL; MIC (Klebsiella pneumoniae [24]): 256 µg/mL (≈ 1100 µM); MIC (Klebsiella pneumoniae [26]): > 512 µg/mL; MIC (Klebsiella pneumoniae [27]): > 512 µg/mL; MIC (Klebsiella pneumoniae [28]): > 512 µg/mL; MIC (Klebsiella pneumoniae [29]): > 512 µg/mL; MIC (Klebsiella pneumoniae [30]): 8 µg/mL (≈ 34.4 µM); MIC (Klebsiella pneumoniae [32]): > 512 µg/mL; MIC (Klebsiella pneumoniae [33]): > 512 µg/mL; MIC (Klebsiella pneumoniae [34]): 4 µg/mL (≈ 17.2 µM); MIC (Klebsiella pneumoniae [35]): > 512 µg/mL; MIC (Klebsiella pneumoniae [36]): 8 µg/mL (≈ 34.4 µM); MIC (Klebsiella pneumoniae [37]): 16 µg/mL (≈ 68.9 µM)

— ChEMBL document CHEMBL1275459 (2008)
